Several values for one entry are separate records, joined by “and”; a condition that tells them apart may be missing. Identical values can stand only once. Like-named read-outs stand apart in the source and are kept apart here.
Experiments:
[1] = target: T1, CYP3A4 (Homo sapiens, UniProt P08684); experiment: Stopped-flow binding kinetics of ligand to purified CYP3A4; conditions: for k2: dissociation rate from KS=k2/k1
[2] = target: T1, CYP3A4; experiment: Spectral MIC formation in CYP3A4 baculosomes, SVD and kinetic modeling; format: biochemical
[3] = target: T1, CYP3A4; format: biochemical
[4] = target: T1, CYP3A4; experiment: In vitro TDI assay in pooled HLM; format: biochemical
[5] = system: rat CYP3A; format: biochemical
[6] = Rat plasma equilibrium dialysis; format: in vitro ADME; conditions: pH 7.4
In short: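 Rat plasma spiked with test compound to a final 2 μM. Dialysed in a 96-well equilibrium dialyser, plasma on one side and blank phosphate buffer (pH 7.4) on the other. Incubated 20 h at 37 °C under 5% CO2. The unbound fraction was determined from the two sides.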

[7] = Rat pharmacokinetics of PPT alone; format: in vivo
[8] = 3A4 baculosomes, Figure 3 scheme
[9] = baculosomes, end of kinetic experiment (~30 min), 100 μM PPT

T1 sequence (P08684 whole entry): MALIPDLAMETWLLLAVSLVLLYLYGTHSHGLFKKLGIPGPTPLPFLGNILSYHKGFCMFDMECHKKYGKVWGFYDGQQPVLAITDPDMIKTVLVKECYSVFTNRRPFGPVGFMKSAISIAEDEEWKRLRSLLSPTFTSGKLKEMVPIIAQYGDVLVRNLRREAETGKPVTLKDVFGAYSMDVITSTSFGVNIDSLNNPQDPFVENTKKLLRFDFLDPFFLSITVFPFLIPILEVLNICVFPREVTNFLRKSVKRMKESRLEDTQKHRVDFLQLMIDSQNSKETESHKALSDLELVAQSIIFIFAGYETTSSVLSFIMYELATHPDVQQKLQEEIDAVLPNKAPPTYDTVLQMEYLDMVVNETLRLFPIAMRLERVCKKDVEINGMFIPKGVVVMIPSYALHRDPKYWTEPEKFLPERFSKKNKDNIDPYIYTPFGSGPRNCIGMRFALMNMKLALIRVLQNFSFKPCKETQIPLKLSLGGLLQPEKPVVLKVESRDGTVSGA

## COc1cc([C@@H]2c3cc4c(cc3[C@H](O)[C@H]3COC(=O)[C@H]23)OCO4)cc(OC)c1OC [PPT, Podophyllotoxin]
[1]; used for 3A4 baculosomes model
  k2: 10600 min⁻¹
[1]; used for HLM model
  k2: 10600 min⁻¹
[1]; fixed in the TDI model fitting
  experimentally determined on-rate (k1) used in the TDI model: 270 µM/s
[1]; from binding kinetic experiment, used for HLM model
  k1: 1080 min⁻¹
[2]; 3A4 baculosomes, 100 μM PPT, Figure 3 scheme, footnote b: fixed value
  k3 (Fe3+:carbene formation): 1.8 min⁻¹
[2]; [8]
  k4 (carbene release, enzyme regeneration): 0.0780 ± 0.0186 min⁻¹
  k5 (reduction to Fe2+:carbene): 0.0804 ± 0.0228 min⁻¹
  k6 (P420 formation from EI): 0.1224 ± 0.0252 min⁻¹
  k7 (P420 degradation): 0.0636 ± 0.0048 min⁻¹
[2]; [9]
  fraction of total P450 as free P450: 15.0 ± 0.8%
  fraction of total P450 in the inactivated form (Fe2+:carbene): 52.0 ± 5.8%
[2]; faster in baculosomes than in HLM
  enzyme regeneration through carbene release, baculosomes versus HLM: about 3 fold
[3]; HLM, Figure 3 scheme
  k4 (carbene release, enzyme regeneration): 0.0195 ± 0.000 min⁻¹
  k6 (P420 formation from EI): 0.0506 ± 0.0401 min⁻¹
  k7 (P420 degradation): 0 min⁻¹
[3]; HLM, Figure 3 scheme, listed as carries footnote b: fixed value
  k3 (Fe3+:carbene formation): 1.134 ± 0.156 min⁻¹
[3]; HLM, end of the experiments
  fraction of cytochrome P450 in the Fe2+:carbene form: 17.2 ± 2.2%
  fraction of cytochrome P450 in the P420 form: 24.0 ± 2.1%
  fraction of cytochrome P450 in the free form: 40.7 ± 7.3%
[3]; spectral MIC formation experiments in HLM
  net rate constant for Fe2+:carbene formation (enzyme inactivation): 0.020 min⁻¹
[4]; Q model
  k3: 95.3 ± 1.7 min⁻¹
  k5: 2334 ± 977 µM⁻¹ min⁻¹
  k7: 0.23 ± 0.07 min⁻¹
  k8: 0.081 ± 0.012 min⁻¹
  k10: 0.011 ± 0.001 min⁻¹
  α: 0.21 ± 0.08
[4]; QI model
  k5: 3371 ± 1567 µM⁻¹ min⁻¹
  k8: 0.15 ± 0.04 min⁻¹
  k9: 0.011 ± 0.001 min⁻¹
  k10: 0.017 ± 006 min⁻¹
  α: 0.16 ± 0.07
[4]; QI model (ESI-QI scheme, Figure 5a)
  k3: 94.9 ± 1.6 min⁻¹
[4]; QI model, Fe3+:carbene formation
  k7: 0.50 ± 0.23 min⁻¹
[5]
  k6/KI2: 3.66 ± 1.01 nM⁻¹ min⁻¹
  k7: 0.12 ± 0.02 min⁻¹ and 0.11 ± 0.02 min⁻¹
[6]
  fraction unbound at 20 h, 2 μM: 0.044 ± 0.006
[7]; PPT alone, 2-compartmental model
  mean Cmax,unbound: 0.17 µM
[7]; male, Sprague-Dawley, plasma
  Cmax: 3.94 µM
  half-life: 37 min

Source: PMC5059843 (Molecular pharmaceutics, 2016)
